The subject of data set [1] is Plasmodium falciparum. The data set can be described thus: Antimalarial activity against chloroquine-sensitive Plasmodium falciparum D10 infected in human type A-positive red blood cells assessed as parasite lactate dehydrogenase activity after 72 hrs by spectrophotometric analysis. It is filed as functional, organism-based. Particulars: D10, 72 h. In outline:
(§1)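 Parasites were cultured in human type A-positive red blood cells at 5% hematocrit. Medium was RPMI 1640 with 1% AlbuMax, 0.01% hypoxanthine, 20 mM Hepes and 2 mM glutamine. Cultures were held at 37 °C under 1% O2, 5% CO2, 94% N2. Compounds were dissolved in water or DMSO, then diluted in medium. Values are mean ± SD of three experiments in duplicate.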

The test system of data set [2] is Plasmodium falciparum. The data set can be described thus: Antimalarial activity against chloroquine-resistant Plasmodium falciparum W2 infected in human type A-positive red blood cells assessed as parasite lactate dehydrogenase activity after 72 hrs by spectrophotometric analysis. The class given is functional, organism-based. Particulars: W2, 72 h. In outline: as §1

Data set [3] in a line: Cytotoxicity against human HMEC1 cells after 72 hrs by MTT assay. The conditions noted are these: HMEC-1, 72 h. It is filed as cell-based. In general terms: Formazan colour is commonly taken as a measure of viable cells.
Data set [4] in a line: Therapeutic index, ratio of IC50 for human HMEC1 cells to IC50 for chloroquine-resistant Plasmodium falciparum W2. The conditions noted are these: read-out: Ratio IC50. The class given is cell-based.

Each structure is given as a SMILES string.

Turning to `COC(=O)[C@H]1CC(C)(C)OO[C@@]1(C)OC` (mixture of isomers), the IC50 in the data set with Plasmodium falciparum [1] and in the data set with Plasmodium falciparum [2] was over 30 µM in each case.

`CC[C@@]1(OC)OOC(C)(C)C[C@@H]1C(=O)OC` (mixture of isomers): the IC50 in the data set on Plasmodium falciparum [1] and in the data set on Plasmodium falciparum [2] was over 30 µM throughout.

With `CCCC[C@@]1(OC)OOC(C)(C)C[C@@H]1C(=O)OC` (mixture of isomers), the values for the IC50 (in data set [3]; in the data set with Plasmodium falciparum [1]; with Plasmodium falciparum [2]) were over 384 µM, 3.7 µM and 1.5 µM, respectively. Further, in data set [4], the selectivity ratio amounted to 90.

For the compound `CCCC[C@]1(OC)OOC(C)(C)C[C@@H]1C(=O)OC` (mixture of isomers), the IC50 with Plasmodium falciparum [1] and in the data set on Plasmodium falciparum [2] was over 30 µM throughout.

Consider `CCCC[C@]1(C)C[C@H](C(=O)OC)[C@](C)(OC)OO1` (mixture of isomers), for which the IC50 in the data set with Plasmodium falciparum [1] was 8.5 µM; in the data set on Plasmodium falciparum [2], 4.9 µM.

For `CCCC[C@@]1(C)C[C@H](C(=O)OC)[C@](C)(OC)OO1` (mixture of isomers), the IC50 in the data set on Plasmodium falciparum [1] came to 12.6 µM; with Plasmodium falciparum [2] it was 11.8 µM.

For `CCCC[C@]1(C)C[C@H](C(=O)OC)[C@@](C)(OC)OO1` (mixture of isomers), the IC50 in the data set on Plasmodium falciparum [1] amounted to 17.7 µM; in the data set on Plasmodium falciparum [2] it was 8.4 µM.

Consider `CCCC[C@@]1(C)C[C@H](C(=O)OC)[C@@](C)(OC)OO1` (mixture of isomers), for which the IC50 amounted to 17.7 µM in the data set on Plasmodium falciparum [1] and 6.4 µM with Plasmodium falciparum [2].

Turning to `CCCC[C@]1(C)C[C@H](C(=O)OC)[C@](CCCC)(OC)OO1` (mixture of isomers), the IC50 in the data set with Plasmodium falciparum [1] came to 4.2 µM; in the data set on Plasmodium falciparum [2], 1.5 µM.

In the case of `CCCC[C@@]1(C)C[C@H](C(=O)OC)[C@](CCCC)(OC)OO1` (mixture of isomers), the figures for the IC50 (in data set [3]; in the data set with Plasmodium falciparum [1]; in the data set on Plasmodium falciparum [2]) were 167 µM, 2.6 µM and 1.3 µM, respectively. In addition, in data set [4], the selectivity ratio turned out to be 90.

`CCCC[C@]1(C)C[C@H](C(=O)OC)[C@@](CCCC)(OC)OO1` (mixture of isomers): the IC50 with Plasmodium falciparum [1] came out at 12.3 µM; with Plasmodium falciparum [2] it was 5 µM.

On to `CCCCC1(CCCC)C[C@H](C(=O)OC)[C@](C)(OC)OO1` (mixture of isomers), for which the results for the IC50 in the data set on Plasmodium falciparum [1] and in the data set on Plasmodium falciparum [2] were 7.4 µM and 2.5 µM, respectively.

With `CCCCC1(CCCC)C[C@H](C(=O)OC)[C@@](C)(OC)OO1` (mixture of isomers), the results for the IC50 (in data set [3]; with Plasmodium falciparum [1]; in the data set with Plasmodium falciparum [2]) were 98.3 µM, 2.6 µM and 0.8 µM, respectively. For the same compound, the selectivity ratio in data set [4] stood at 90.

Turning to `CCCCC1(CCCC)C[C@H](C(=O)OC)[C@](CCCC)(OC)OO1` (mixture of isomers), the IC50 in data set [3] is 108 µM; in the data set with Plasmodium falciparum [1], 2.9 µM; with Plasmodium falciparum [2], 1.2 µM. Moreover, the selectivity ratio in data set [4] was determined as 90.

As for `CCCCC1(CCCC)C[C@H](C(=O)OC)[C@@](CCCC)(OC)OO1` (racemic), the IC50 with Plasmodium falciparum [1] came out at 2.3 µM; with Plasmodium falciparum [2], 1.2 µM.

For `CC/C=C/[C@H](CC)C[C@@]1(C)C[C@@H](CC)[C@@H](CC(=O)OC)OO1` [PLAKORTIN], the IC50 in the data set on Plasmodium falciparum [1] was found to be 0.9 µM; with Plasmodium falciparum [2], 0.4 µM.

Broadly, the IC50 is the concentration needed to halve the response being measured.
